# MITF TRPM1 HTS: MITF TRPM1 promoter activation in melanoma cells | SK-MEL-5 TRPM1-promoter luciferase, 24 h; % of positive control, neutral wells = 0 | activation, % at 12.5 µM | hit rate 0.75% among 300,000 | AID 588334;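 active = mean activation of at least 80% with every replicate also reaching 80%; inconclusive = mean reaches 80% but some replicate falls short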;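 note: 0% = neutral control wells and 100% = parthenolide positive control wells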
# Wnt act: activates Wnt/beta-catenin signaling in a reporter cell assay. activator, plate reader. activation, % at 9.35 µM. hit rate 1.2% among 300,000. AID 743398; in the data active = activation above about 30%, passing the limit was not always enough; inconclusive = no clear call, values can overlap the other calls;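 note: 0% = neutral control wells and 100% = positive control wells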
# esBAF inh: inhibitors of esBAF chromatin remodeling in mouse ES cells. hit rate 2% among 350,000. AID 602393. Bmi1-luciferase knock-in reporter, 24 h; 100% = twice the neutral-well signal. reporter increase, % at 12.5 µM; in the data active = activation above about 40%; inconclusive = no clear call, values can overlap the other calls;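 note: 0% = median of the plate's neutral control wells and 100% = double that signal; a rise in the Bmi1 reporter signal indicates esBAF inhibition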
# Casp6 inh: inhibitors of human caspase-6; P55212; purified caspase-6, Z-VEID-R110 cleavage fluorescence; inhibition, % at 12.5 µM; hit rate 0.53% among 350,000;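 active = mean inhibition across replicates at least about 35%, with every replicate also reaching that limit, limit read from the data; inconclusive = only one of the two criteria met; inactive = neither criterion met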;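 note: 0% = median of neutral control wells and 100% = no fluorescence left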
# NSD2 inh: inhibitors of human histone methyltransferase NSD2. O96028. NSD2 peptide methylation, AlphaScreen, 120 min. inhibition, % at 12.5 µM. hit rate 0.54% among 310,000; in the data active = inhibition above about 50%
# Target sequence (O96028 whole entry, looked up): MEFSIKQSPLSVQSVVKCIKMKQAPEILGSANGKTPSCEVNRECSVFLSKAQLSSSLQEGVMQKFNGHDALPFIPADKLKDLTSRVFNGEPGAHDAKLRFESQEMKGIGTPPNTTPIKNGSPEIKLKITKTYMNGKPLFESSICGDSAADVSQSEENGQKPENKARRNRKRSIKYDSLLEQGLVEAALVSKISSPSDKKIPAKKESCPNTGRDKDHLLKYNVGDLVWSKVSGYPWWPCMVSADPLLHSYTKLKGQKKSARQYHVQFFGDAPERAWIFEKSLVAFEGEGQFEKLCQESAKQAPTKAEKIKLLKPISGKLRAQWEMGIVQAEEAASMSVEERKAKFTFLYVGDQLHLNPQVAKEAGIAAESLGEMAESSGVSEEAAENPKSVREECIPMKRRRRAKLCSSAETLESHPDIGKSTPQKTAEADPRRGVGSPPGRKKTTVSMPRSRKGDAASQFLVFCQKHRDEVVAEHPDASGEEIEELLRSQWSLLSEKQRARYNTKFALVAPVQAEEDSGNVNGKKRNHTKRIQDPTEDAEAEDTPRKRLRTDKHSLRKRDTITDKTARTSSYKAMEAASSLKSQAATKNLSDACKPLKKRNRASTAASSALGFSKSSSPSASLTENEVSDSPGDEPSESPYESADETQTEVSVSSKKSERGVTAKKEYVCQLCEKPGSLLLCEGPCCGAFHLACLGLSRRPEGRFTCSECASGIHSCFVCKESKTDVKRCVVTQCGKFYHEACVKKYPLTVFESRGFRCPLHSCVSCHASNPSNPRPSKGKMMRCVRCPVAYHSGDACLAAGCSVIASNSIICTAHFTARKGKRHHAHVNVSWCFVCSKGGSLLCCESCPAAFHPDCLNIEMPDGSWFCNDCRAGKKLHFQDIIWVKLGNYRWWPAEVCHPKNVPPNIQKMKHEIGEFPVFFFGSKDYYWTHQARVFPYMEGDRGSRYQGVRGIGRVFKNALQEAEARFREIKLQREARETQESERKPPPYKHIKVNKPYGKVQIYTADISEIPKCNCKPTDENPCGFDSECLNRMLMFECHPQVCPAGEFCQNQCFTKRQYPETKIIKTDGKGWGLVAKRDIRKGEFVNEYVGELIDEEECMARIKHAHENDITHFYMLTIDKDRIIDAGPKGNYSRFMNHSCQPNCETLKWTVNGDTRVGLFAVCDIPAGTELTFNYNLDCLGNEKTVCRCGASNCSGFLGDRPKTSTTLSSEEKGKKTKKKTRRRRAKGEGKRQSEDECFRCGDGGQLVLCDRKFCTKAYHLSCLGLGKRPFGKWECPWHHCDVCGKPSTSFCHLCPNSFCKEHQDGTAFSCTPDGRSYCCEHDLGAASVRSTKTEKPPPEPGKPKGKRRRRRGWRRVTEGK
# XiGFP reactiv: X-chromosome reactivation activator; XiGFP mouse fibroblasts, % GFP-positive cells imaging, 3 d; cells co-treated with 5-aza-dC sensitizer; scaled so ellipticine positive control = 100%; activation, % at 7.58 µM; hit rate 0.055% among 360,000;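 active = mean normalized replicate activation at least 10% and every replicate at or above 10%; inconclusive = only one of the two criteria met; inactive = mean below 10% and not all replicates reach 10%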;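 note: 0% = median of on-plate neutral control wells and 100% = ellipticine 6 µM median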
#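 material = 68-5-11 XiGFP fibroblast line | medium = DMEM plus 5-aza-dC sensitizer | schedule = 3 days compound exposure | benchmarks = positive control ellipticine, 6 µM final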
# esBAF Ring1 qPCR: de-represses Ring1 in mouse ESCs, confirming esBAF inhibition. mouse ESC E14, Ring1 mRNA RT-qPCR fold change. shares compounds with esBAF inh. fold change at 33 µM. 550 tested, under 10 active;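 active = Ring1 gene expression raised more than 2-fold over untreated cells in both replicates at either tested dose; inconclusive = only one replicate above 2-fold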;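 note: Ring1 transcript normalised to actin housekeeping signal by TaqMan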
# Fgf4 repress: esBAF inhibition confirmed by Fgf4 repression. shares compounds with esBAF inh. mouse ESC E14, Fgf4 mRNA qPCR fold change; hits give low values. Fgf4 expression fold change at 33 µM. hit rate 4% among 550. AID 743177;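 active = Fgf4 expression under 0.8 fold of control in both repeat measurements at one or both tested doses; inconclusive = under 0.8 fold in just a single repeat measurement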;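 note: Fgf4 transcript normalised to actin in duplex TaqMan qPCR; cells exposed to compound for 24 h before lysis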
# esBAF Bmi1 qPCR: esBAF inhibition confirmed by Bmi1 de-repression; shares compounds with esBAF inh; fold change at 33 µM; 550 tested, under 10 active; mouse ESE14 ES cells, Bmi1 mRNA qPCR fold; hits give high values;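 active = Bmi1 expression fold change above 6 at either tested concentration, seen in replicate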;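 note: higher fold means more Bmi1 de-repression and stronger esBAF inhibition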
# A549 tox SP: kills or reduces viability of A549 cells | shares compounds with esBAF inh | A549 cytotoxicity, plate reader | cell viability change % (negative = cytotoxic), % at 25 µM, hits read low | 550 tested, under 10 active; call rule not given here
# HepG2 tox SP: HepG2 cell cytotoxicity at single point; shares compounds with esBAF inh; AID 743189; hit rate 4% among 550; plate reader; hits give low values; activity change, negative = inhibition, % at 25 µM; in the data active = activity change below about -50%
# HEK293 cytotox SP: kills or reduces viability of HEK293 cells; HEK293 cytotoxicity, plate reader; hit rate 3% among 550; activity change, negative = inhibition, % at 25 µM, hits read low; shares compounds with esBAF inh; in the data active = activity change below about -38%, passing the limit was not always enough
# CASP1 counter: blocks human caspase-1 in a selectivity counter-screen; shares compounds with Casp6 inh; purified caspase-1, Z-YVAD-R110 cleavage fluorescence; activity change, negative = inhibition, % at 35 µM; 100 tested, under 10 active;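 active = compounds lowering fluorescence whose fitted half-maximal concentration is no more than twice their top tested dose; inconclusive = flat fit with 30 to 70% inhibition, or poor fit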
# The depositor's hits bear a star; ? = inconclusive; . = not tested or not shown. Shown are actives, neighbours in structure and some others; about 3% of the full set was active somewhere.
SMILES,MITF TRPM1 HTS,Wnt act,esBAF inh,Casp6 inh,NSD2 inh,XiGFP reactiv,esBAF Ring1 qPCR,Fgf4 repress,esBAF Bmi1 qPCR,A549 tox SP,HepG2 tox SP,HEK293 cytotox SP,CASP1 counter
COc1ccccc1NC(=O)COC(=O)c1ccc([N+](=O)[O-])s1,-12,-1,.,87*,1,0,.,.,.,.,.,.,0
CO[C@H]1CN(C)C(=O)c2cc(NC(=O)NC3CCCC3)ccc2OC[C@H](C)NC[C@@H]1C,.,.,.,.,.,0,.,.,.,.,.,.,.
COC(=O)c1cc2c(s1)-c1ccccc1CC2,36,3,32,.,-1,.,.,.,.,.,.,.,.
COc1ccc(/C=N/n2c(N)nc3ccccc32)cc1OC,43,.,26,.,-1,.,.,.,.,.,.,.,.
CN(C)c1ccc(CN(C(=O)c2cc3ccccc3oc2=O)C2CCS(=O)(=O)C2)cc1 (configuration not stated),61,28,70*,2,-1,0,1.2,1,1.2,-2,-19,0,.
COc1ccc(NC(=O)Nc2ccc3c(c2)C(=O)N([C@@H](C)CO)C[C@H](C)[C@H](CN(C)Cc2ccncc2)OCCCC[C@@H](C)O3)cc1,.,.,1,-1,.,0,.,.,.,.,.,.,.
Oc1cc(NCCc2cccnc2)cc2cccnc12,-44,3,-3,49*,.,1,.,.,.,.,.,.,5
Oc1[nH]c2ccccc2c1/C=N/c1nccs1,56,-2,71*,.,17,.,1.4,1,1.7,0,-40,-11,.
O=C(c1cccc(-n2cccc2)c1)N1CCN(S(=O)(=O)c2ccccc2)CC1,5,-5,7,51*,.,0,.,.,.,.,.,.,3
C(=N\N1CCN(c2ccccc2)CC1)/c1ccccc1,91*,-2,63*,-4,.,0,0.99,1,1.5,-1,10,0,.
O=c1oc(-c2ccccc2)nc2sc3c(c12)CCC3,10,0,.,72*,16,0,.,.,.,.,.,.,-4
O=C(NNC(=O)c1ccccc1Br)c1ccccc1Cl,4,1,.,1,-1,0,.,.,.,.,.,.,.
CC(=O)Nc1ccc2c(c1)C(=O)N(C)C[C@@H](C)[C@@H](CN(C)S(C)(=O)=O)O2,.,.,.,.,.,0,.,.,.,.,.,.,.
CNC[C@@H]1Oc2ccc(NS(=O)(=O)c3c(C)noc3C)cc2CC(=O)N([C@@H](C)CO)C[C@H]1C,.,.,-6,0,.,0,.,.,.,.,.,.,.
NS(=O)(=O)c1ccc(NC(=O)COC(=O)c2ccc([N+](=O)[O-])s2)cc1,-9,-2,-7,92*,.,0,.,.,.,.,.,.,4
O=C(Nc1ccccc1Cl)c1cc(C2CCCCN2S(=O)(=O)c2ccccc2)on1 (configuration not stated),.,0,-7,-1,-3,0,.,.,.,.,.,.,.
COc1ccc(-c2nnc(SCC(=O)N3CCCCC3)o2)cc1,35,5,38,-1,-3,0,.,.,.,.,.,.,.
COc1ccc(-c2nnn(Cc3ccccc3)n2)cc1,36,15,79*,0,-3,0,1.1,0.87,1.3,-4,-1,3,.
C[C@H]1CN([C@@H](C)CO)C(=O)c2cccc(NS(=O)(=O)c3ccc(Cl)cc3)c2O[C@@H]1CN(C)Cc1ccc(Cl)c(Cl)c1,.,.,1,.,.,0,.,.,.,.,.,.,.
COc1cccc(/C=N/n2c(N)nc3ccccc32)c1OC,90*,27,73*,.,5,.,1.6,1,2.3,-4,-13,-9,.
COc1cc(C)c2c(c1C=O)Oc1c(c(C)c(O)c3c1C(O)OC3=O)OC2=O (configuration not stated),1,-1,-10,78*,.,.,.,.,.,.,.,.,-3
Cc1ccc(NC(=O)Cc2noc3ccccc23)cc1,.,.,81*,.,-1,.,1.1,1,0.99,2,-34,-12,.
c1ccc2nc3c(ccc4ccccc43)cc2c1,28,2,70*,-2,-5,0,0.92,1,1.1,-12,31,-17,.
COc1cc(-c2ccc(Nc3ccccc3C(=O)O)c(OC)c2)ccc1Nc1ccccc1C(=O)O,-4,-3,-1,40*,80*,0,.,.,.,.,.,.,-3
C[C@H](CO)N1C[C@H](C)[C@H](CN(C)Cc2ccccc2)Oc2cc(-c3ccccc3)ccc2S1(=O)=O,.,.,5,.,.,4,.,.,.,.,.,.,.
SMILES,MITF TRPM1 HTS,Wnt act,esBAF inh,Casp6 inh,NSD2 inh,XiGFP reactiv,esBAF Ring1 qPCR,Fgf4 repress,esBAF Bmi1 qPCR,A549 tox SP,HepG2 tox SP,HEK293 cytotox SP,CASP1 counter
CC(C)Sc1nc2sc(-c3ccccc3)cc2c(=O)n1N,11,.,0,.,9,.,.,.,.,.,.,.,.
Nc1cc2nn(-c3ccccc3)nc2cc1Cl,2,49*,.,98*,52*,0,.,.,.,.,.,.,2
COc1ccc(C(=O)OCC(=O)Nc2ncc([N+](=O)[O-])s2)cc1OC,-1,5,11,57*,-2,0,.,.,.,.,.,.,-2
O=C(c1ccc2c(c1)OCO2)N1CC2(C1)[C@@H](c1ccccc1)[C@@H](CO)N2C(=O)C1CCCC1,.,.,.,2,.,0,.,.,.,.,.,.,.
Cc1ccc(OCCCn2c(=O)sc3ccccc32)cc1,31,.,15,.,-9,.,.,.,.,.,.,.,.
CC(=O)Oc1ccc(-c2csc(Nc3ccc(Cl)cn3)n2)cc1,.,8,59*,1,0,0,1.4,0.9,1.7,-9,-12,-1,.
NC(=O)C1CCN(C(=O)CSc2nc3ccccc3s2)CC1,16,0,4,0,3,.,.,.,.,.,.,.,.
Cc1ccc(S(=O)(=O)NCC[C@H]2CC[C@H](NC(=O)c3cccc(F)c3)[C@H](CO)O2)cc1,.,.,0,-1,.,0,.,.,.,.,.,.,.
CC(=O)Nc1ccc(C(=O)OCc2ccccc2Cl)cc1,37,0,.,-2,-1,0,.,.,.,.,.,.,.
CCN(CC)C(=O)Oc1ccc2c(=O)c(-c3ccc(OC)cc3)coc2c1,?,20,61*,1,1,.,1.1,0.83,1.6,-6,2,-6,.

# High-throughput results deposited in PubChem by Broad Institute.
